Here are results for 2 compounds from ChEMBL document CHEMBL1152452, “Modifications incorporated in CpG motifs of oligodeoxynucleotides lead to antagonist activity of toll-like receptors 7 and 9” (2009).

In assay [1] the test system is Mus musculus. Kind of assay: Immunostimulatory activity in C57BL/6 mouse assessed as induction of KC level in serum at 2 mg/kg, sc after 2 hrs by Luminex multiplex assay. In kind it is functional, organism-based. More on the design: dose 2 mg/kg. An outline of the steps: (§1)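 Female C57BL/6 mice, 5–6 weeks old, n = 3, received a single 2 mg/kg subcutaneous ODN injection in the right flank. Blood was taken by retro-orbital bleeding 2 h later. Naive mice served as baseline. Representative of three experiments.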

Assay [2] has as its system J774. As to the kind of experiment: Activation of NF-kappaB in mouse J774 cells at 2.5 ug/ml after 1 hr by EMSA. In kind it is cell-based. An outline of the steps: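 Murine J774 macrophages in DMEM with 10% FBS and antibiotics, plated at 5×10^6 cells/well. ODNs were given alone or together for 1 h. For inhibition, the agonist ODN at 0.5 μg/mL was co-incubated with the modified ODN at 2.5 μg/mL. Nuclear extracts were resolved by EMSA on native polyacrylamide gels and read by autoradiography.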

Assay [3] deals with Mus musculus. As to the kind of experiment: Immunostimulatory activity in C57BL/6 mouse assessed as induction of MIP-1alpha level in serum at 2 mg/kg, sc after 2 hrs by Luminex multiplex assay. It is filed as functional, organism-based. More on the design: dose 2 mg/kg. An outline of the steps: as §1
The test system of assay [4] is Mus musculus. As to the kind of experiment: Immunostimulatory activity in C57BL/6 mouse assessed as induction of IL10 level in serum at 2 mg/kg, sc after 2 hrs by Luminex multiplex assay. In kind it is functional, organism-based. Also noted: dose 2 mg/kg. An outline of the steps:
as §1

For assay [5], the system named is Splenocyte. Kind of assay: Inhibition of 5'-CTATCTGACGTTCTCTGT-3'-induced IL6 secretion in C57BL/6 mouse splenocytes after 24 hrs by sandwich ELISA. It is filed as functional, cell-based. An outline of the steps: (§2)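 Splenocytes from 5–8-week C57BL/6 mice, 5 × 10^6 cells/mL in RPMI complete medium, were co-incubated with the TLR9 agonist ODN (1 µg/mL) plus test ODN at 1 or 4 µg/mL, or over a concentration series, at 37 °C for 24 h. Supernatant IL-12 or IL-6 was measured by sandwich ELISA. Runs were done in duplicate, with three independent experiments.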

The test system of assay [6] is Mus musculus. As to the kind of experiment: Immunostimulatory activity in C57BL/6 mouse assessed as inhibition of 5'-CTATCTGACGTTCTCTGT-3'-induced IL12 production in serum at 2 mg/kg, sc administered 24 hrs prior to 5'-CTATCTGACGTTCTCTGT-3' challenge measured after 2 hrs by sandwich ELISA. It is filed as functional. As to conditions: C57BL/6, sc, route subcutaneous. An outline of the steps:
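C57BL/6 mice were pretreated sc in the right flank with 2, 5 or 10 mg/kg ODN. After 24 h, the TLR9 agonist ODN was given at 0.5 mg/kg sc in the left flank. Serum IL-12 was measured by ELISA 2 h later. Representative of two experiments.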

Assay [7] addresses T1, Toll-like receptor 9 (Mus musculus) (UniProt Q9EQU3).
T1 sequence (whole entry): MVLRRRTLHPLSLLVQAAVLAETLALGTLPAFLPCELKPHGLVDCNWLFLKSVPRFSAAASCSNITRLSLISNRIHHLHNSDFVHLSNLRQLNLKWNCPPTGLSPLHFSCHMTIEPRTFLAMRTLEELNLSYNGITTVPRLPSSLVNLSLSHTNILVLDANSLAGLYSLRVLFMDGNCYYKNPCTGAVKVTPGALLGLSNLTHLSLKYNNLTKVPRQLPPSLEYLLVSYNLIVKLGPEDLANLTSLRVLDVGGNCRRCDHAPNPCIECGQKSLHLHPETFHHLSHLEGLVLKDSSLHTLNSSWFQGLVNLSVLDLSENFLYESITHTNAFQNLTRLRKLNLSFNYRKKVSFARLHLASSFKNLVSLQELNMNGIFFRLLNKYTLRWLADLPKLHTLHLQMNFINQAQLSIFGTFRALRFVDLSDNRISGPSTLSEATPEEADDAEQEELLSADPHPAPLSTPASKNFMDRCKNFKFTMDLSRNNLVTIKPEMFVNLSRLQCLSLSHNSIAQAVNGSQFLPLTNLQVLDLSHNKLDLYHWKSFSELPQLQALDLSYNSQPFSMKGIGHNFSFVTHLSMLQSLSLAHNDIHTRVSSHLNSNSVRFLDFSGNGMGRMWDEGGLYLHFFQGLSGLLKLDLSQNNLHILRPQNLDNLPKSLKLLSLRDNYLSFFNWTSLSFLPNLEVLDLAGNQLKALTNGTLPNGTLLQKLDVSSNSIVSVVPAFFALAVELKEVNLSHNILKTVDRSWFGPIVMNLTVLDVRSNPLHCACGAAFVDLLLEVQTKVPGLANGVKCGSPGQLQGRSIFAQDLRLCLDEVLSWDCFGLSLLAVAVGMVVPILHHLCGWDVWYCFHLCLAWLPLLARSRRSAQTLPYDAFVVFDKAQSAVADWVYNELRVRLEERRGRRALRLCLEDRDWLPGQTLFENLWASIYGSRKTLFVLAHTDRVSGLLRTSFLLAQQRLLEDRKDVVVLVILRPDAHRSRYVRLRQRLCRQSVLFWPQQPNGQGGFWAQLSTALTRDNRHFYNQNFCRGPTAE
Kind of assay: Activation of mouse TLR9 expressed in HEK293 cells assessed as NF-kappaB level at 1 ug/mL after 18 hrs by reporter gene assay. It is filed as cell-based. An outline of the steps:
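HEK293 cells stably expressing mouse TLR9 were transiently transfected with a SEAP reporter for 6 h, then stimulated with ODN at 0.1, 0.3 or 1 μg/mL for 18 h. Reporter expression is given as fold change in NF-κB activity over medium. Representative of two independent experiments.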

In assay [8] the test system is Mus musculus. Kind of assay: Immunostimulatory activity in C57BL/6 mouse assessed as induction of MCP1 level in serum at 2 mg/kg, sc after 2 hrs by Luminex multiplex assay. It is filed as functional, organism-based. More on the design: dose 2 mg/kg. An outline of the steps: as §1
Assay [9] relates to Splenocyte. Kind of assay: Immunostimulatory activity in C57BL/6 mouse splenocytes assessed as induction of IL6 secretion at 2 to 10 ug/ml after 24 hrs by sandwich ELISA. It is filed as functional, cell-based. An outline of the steps:
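C57BL/6 splenocytes (mice 5–8 weeks) at 5 × 10^6 cells/mL in RPMI complete medium. ODNs dissolved in PBS were added and the cells incubated at 37 °C for 24 h. Supernatant IL-12 or IL-6 was measured by sandwich ELISA. Runs were done two or three times, in duplicate per concentration.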

Assay [10] has as its system Mus musculus. Kind of assay: Immunostimulatory activity in C57BL/6 mouse assessed as induction of IL12 level in serum at 2 mg/kg, sc after 2 hrs by sandwich ELISA. It is filed as functional, organism-based. More on the design: dose 2 mg/kg. An outline of the steps: as §1
The subject of assay [11] is Splenocyte. As to the kind of experiment: Inhibition of 5'-CTATCTGACGTTCTCTGT-3'-induced IL12 secretion in C57BL/6 mouse splenocytes after 24 hrs by sandwich ELISA. It is filed as functional, cell-based. An outline of the steps: as §2

Structures are written as SMILES. The source made the active and inactive calls. No cut-off for these calls is given here.

As for `COC1[C@H](n2cc(C)c(N)nc2=O)O[C@H](COP(=O)(S)O[C@H]2C[C@H](n3cnc4c(N)ncnc43)O[C@@H]2COP(=O)(S)O[C@H]2C[C@H](n3cnc4c(=O)[nH]c(N)nc43)O[C@@H]2COP(=O)(S)O[C@H]2C[C@H](n3cc(C)c(=O)[nH]c3=O)O[C@@H]2COP(=O)(S)O[C@H]2C[C@H](n3ccc(N)nc3=O)O[C@@H]2COP(=O)(S)O[C@H]2C[C@H](n3cc(C)c(=O)[nH]c3=O)O[C@@H]2COP(=O)(S)O[C@H]2C[C@H](n3cnc4c(N)ncnc43)O[C@@H]2COP(=O)(S)O[C@H]2C[C@H](n3cc(C)c(=O)[nH]c3=O)O[C@@H]2COP(=O)(S)O[C@H]2C[C@H](n3ccc(N)nc3=O)O[C@@H]2CO)[C@H]1OP(=O)(S)OC[C@H]1O[C@@H](n2cnc3c(=O)[nH]c(N)nc32)C[C@@H]1OP(=O)(S)OC[C@H]1O[C@@H](n2cc(C)c(=O)[nH]c2=O)C[C@@H]1OP(=O)(S)OC[C@H]1O[C@@H](n2cc(C)c(=O)[nH]c2=O)C[C@@H]1OP(=O)(S)OC[C@H]1O[C@@H](n2ccc(N)nc2=O)C[C@@H]1OP(=O)(S)OC[C@H]1O[C@@H](n2cc(C)c(=O)[nH]c2=O)C[C@@H]1OP(=O)(S)OC[C@H]1O[C@@H](n2ccc(N)nc2=O)C[C@@H]1OP(=O)(S)OC[C@H]1O[C@@H](n2cc(C)c(=O)[nH]c2=O)C[C@@H]1OP(=O)(S)OC[C@H]1O[C@@H](n2cnc3c(=O)[nH]c(N)nc32)C[C@@H]1OP(=O)(S)OC[C@H]1O[C@@H](n2cc(C)c(=O)[nH]c2=O)C[C@@H]1O` (stereo not given in full), the outcome in assay [1], in assay [2], in assay [3], in assay [4], in assay [7] and in [8] was inactive. Besides, the result in [10] was inactive. For the same compound, the Activity entry in assay [5] and in assay [11] was “Dose-dependent effect” in each case. In addition, the inhibition in vivo at 2 mg/kg in [6] was 50%. The outcome in assay [9] was Active.
In the case of `CO[C@@H]1[C@H](OP(=O)(S)OC[C@H]2O[C@@H](n3cnc4c(=O)[nH]c(N)nc43)C[C@@H]2OP(=O)(S)OC[C@H]2O[C@@H](n3cc(C)c(=O)[nH]c3=O)C[C@@H]2OP(=O)(S)OC[C@H]2O[C@@H](n3cc(C)c(=O)[nH]c3=O)C[C@@H]2OP(=O)(S)OC[C@H]2O[C@@H](n3ccc(N)nc3=O)C[C@@H]2OP(=O)(S)OC[C@H]2O[C@@H](n3cc(C)c(=O)[nH]c3=O)C[C@@H]2OP(=O)(S)OC[C@H]2O[C@@H](n3ccc(N)nc3=O)C[C@@H]2OP(=O)(S)OC[C@H]2O[C@@H](n3cc(C)c(=O)[nH]c3=O)C[C@@H]2OP(=O)(S)OC[C@H]2O[C@@H](n3cnc4c(=O)[nH]c(N)nc43)C[C@@H]2OP(=O)(S)OC[C@H]2O[C@@H](n3cc(C)c(=O)[nH]c3=O)C[C@@H]2O)[C@@H](COP(=O)(S)O[C@H]2C[C@H](n3cnc4c(N)ncnc43)O[C@@H]2COP(=O)(S)O[C@H]2C[C@H](n3cnc4c(=O)[nH]c(N)nc43)O[C@@H]2COP(=O)(S)O[C@H]2C[C@H](n3cc(C)c(=O)[nH]c3=O)O[C@@H]2COP(=O)(S)O[C@H]2C[C@H](n3ccc(N)nc3=O)O[C@@H]2COP(=O)(S)O[C@H]2C[C@H](n3cc(C)c(=O)[nH]c3=O)O[C@@H]2COP(=O)(S)O[C@H]2C[C@H](n3cnc4c(N)ncnc43)O[C@@H]2COP(=O)(S)O[C@H]2C[C@H](n3cc(C)c(=O)[nH]c3=O)O[C@@H]2COP(=O)(S)O[C@H]2C[C@H](n3ccc(N)nc3=O)O[C@@H]2CO)O[C@H]1n1ccc(N)nc1=O` (stereo not given in full), the outcome in assay [1], in assay [2], in [3], in [4], in [7] and in assay [8] was inactive. For the same compound, the result in assay [10] was inactive. Moreover, in [6], the inhibition in vivo at 2 mg/kg amounted to 50%. In addition, the outcome in assay [9] was Active.
